Source: ChEMBL document CHEMBL4177623, “Concise syntheses and HCV NS5B polymerase inhibition of (2'R)-3 and (2'S)-2'-ethynyluridine-10 and related nucleosides” (Bioorg Med Chem Lett, 2017)

Target: RNA-directed RNA polymerase (Hepacivirus hominis, UniProt O39930)
Experiment: Inhibition of wild-type HCV genotype 1b BK NS5B Cdelta55 RNA dependent RNA polymerase using RNA as substrate after 1 hr in presence of NTPs by [33P]-CTP based topcount assay
Set-up: species or system Hepatitis C virus (isolate BK)
Details: not given

Sequence of RNA-directed RNA polymerase (O39930 whole entry): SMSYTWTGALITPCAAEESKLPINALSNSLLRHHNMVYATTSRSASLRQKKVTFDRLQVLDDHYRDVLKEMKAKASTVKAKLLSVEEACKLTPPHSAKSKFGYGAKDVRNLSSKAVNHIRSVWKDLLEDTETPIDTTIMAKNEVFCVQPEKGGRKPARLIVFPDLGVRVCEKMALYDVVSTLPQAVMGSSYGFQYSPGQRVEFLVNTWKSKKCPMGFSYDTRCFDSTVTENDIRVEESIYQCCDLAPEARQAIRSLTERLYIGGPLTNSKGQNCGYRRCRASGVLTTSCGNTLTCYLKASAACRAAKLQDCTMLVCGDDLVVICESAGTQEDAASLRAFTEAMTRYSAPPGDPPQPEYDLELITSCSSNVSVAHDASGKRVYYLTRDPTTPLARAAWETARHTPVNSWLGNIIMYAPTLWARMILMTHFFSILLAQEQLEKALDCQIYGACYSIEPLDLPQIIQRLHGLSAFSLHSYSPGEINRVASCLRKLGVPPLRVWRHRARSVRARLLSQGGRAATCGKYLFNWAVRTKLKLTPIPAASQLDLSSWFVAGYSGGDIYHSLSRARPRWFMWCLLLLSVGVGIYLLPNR

Q: With `CC#C[C@@]1(O)[C@H](O)[C@@H](COP(=O)(O)OP(=O)(O)OP(=O)(O)O)O[C@H]1n1ccc(=O)[nH]c1=O` as the compound, how does the IC50 read?
A: 0.16 µM

Q: How did the IC50 turn out when `CC#C[C@@]1(F)[C@H](O)[C@@H](COP(=O)(O)OP(=O)(O)OP(=O)(O)O)O[C@H]1n1ccc(=O)[nH]c1=O` was run?
A: 9.9 µM

Q: Which IC50 does the source give for `C#C[C@]1(O)[C@H](O)[C@@H](COP(=O)(O)OP(=O)(O)OP(=O)(O)O)O[C@H]1n1ccc(=O)[nH]c1=O` here?
A: 54 µM

Q: Which IC50 does the source give for `CCCCCCN(C)C.CCCCCCN(C)C.CCCCCCN(C)C.CCCCCCN(C)C.C[C@@]1(F)[C@H](O)[C@@H](COP(=O)(O)OP(=O)(O)OP(=O)(O)O)O[C@H]1n1ccc(=O)[nH]c1=O` here?
A: 1.1 µM

Q: How did the IC50 turn out when `C#C[C@@]1(O)[C@H](O)[C@@H](COP(=O)(O)OP(=O)(O)OP(=O)(O)O)O[C@H]1n1ccc(=O)[nH]c1=O` was run?
A: 0.09 µM

Q: `C#C[C@@]1(F)[C@H](O)[C@@H](COP(=O)(O)OP(=O)(O)OP(=O)(O)O)O[C@H]1n1ccc(=O)[nH]c1=O` was tested. Which IC50 did it give?
A: 3.6 µM

System: Hepatitis C virus
Experiment: Antiviral activity against HCV genotype 1b Con1 infected in replicon cells after 3 days by real-time PCR analysis
Type: functional, organism-based, Hepacivirus hominis
Details: isolate Con1, 72 h
Outline: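 Con1 genotype 1b replicon cells plated at 5000/well one day before dosing; inhibitor added from DMSO in 10 serial twofold dilutions, triplicate, final 0.5% DMSO, 10% FBS. Harvest 3 days post-dose; replicon RNA measured by real-time RT-PCR (Taqman) normalised to GAPDH RNA; EC50 derived.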

Q: With `CC#C[C@@]1(F)[C@H](O)[C@@H](CO)O[C@H]1n1ccc(=O)[nH]c1=O` as the compound, how does the EC50 read?
A: > 100 µM

Q: How did the EC50 turn out when `C#C[C@@]1(O)[C@H](O)[C@@H](CO)O[C@H]1n1ccc(=O)[nH]c1=O` was run?
A: > 100 µM

Q: With `CC#C[C@@]1(O)[C@H](O)[C@@H](CO)O[C@H]1n1ccc(=O)[nH]c1=O` as the compound, how does the EC50 read?
A: > 100 µM
